This note sets out measurements from PubChem BioAssay AID1296 (Columbia University Molecular Screening Center, 2008).

In all, about 130,000 compounds went through this assay and about 1,000 (0.77%) were called active. Inconclusive results (about 1%) are left out. The sample holds actives, similar compounds and a random draw of the others, so the mix is not that of the screen.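 Rule for the calls: active = activation at 2 µM above a set limit, confirmed on inspection of the cell images; inconclusive = above the set limit but not confirmed on image inspection; inactive = the rest.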

This experiment is described as follows: activators of insulin promoter-driven GFP, primary screen, imaging, TRM-6 cells (human fetal islet line), eGFP reporter, cell count (AID 1296;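 for activation: share of cells whose green reporter signal exceeds an intensity cutoff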;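 for normalized cell count: cells counted after 48 h compound exposure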). The settings on record: at 2 µM; activation: stronger effect = higher value, plate-scaled: unstimulated 0, stimulated control 100; normalized cell count: measured here: cell count (toxicity). The essentials:
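Test system: TRM-6 insulin promoter–eGFP reporter cells / Quantity: 1,000 cells per well / Reagent: tamoxifen inducer, 0.75 µM, in seeding medium / Compound dosing: 2 µM final, single concentration / Schedule: overnight tamoxifen, then two-day compound incubation at 37 °C / Measured by: automated fluorescence imaging of paraformaldehyde-fixed, Hoechst-counterstained cells, green channel / Read-out: percent activation from GFP-positive cell fraction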
Regarding `CSc1ccccc1NC(=O)Cc1ccc(Br)cc1`, the activation was -3.85% (inactive) and the normalized cell count came out at 70.6%.
With `O=C(CSc1nnc(-c2ccoc2)o1)N1CCOCC1`, the activation is -9.09% (inactive) and the normalized cell count came out at 105%.
Take `CS(=O)(=O)N(Cc1ccccc1)c1ccc(C(=O)NN=C2CCCCCC2)cc1`: the activation was -6.9% (inactive) and the normalized cell count turned out to be 150%.
Regarding `COCCNC(=S)c1ccc(OC)cc1`, the activation was 433% (active) and the normalized cell count stood at 62.5%.
On to `Cc1nn2c3cc(N4CCOCC4)ccc3nc2c2ccccc12`, for which the activation is 63.5% (inactive) and the normalized cell count turned out to be 79.7%.
Take `O=C(CN1CCOCC1)N1CCCc2c1c(=O)oc1ccc(OCc3ccccc3)cc21`: the activation was 21.5% (inactive) and the normalized cell count was 118%.
For the compound `CCN1/C(=C\c2ccc3ccccc3[n+]2CC)Sc2cc(C)ccc21`, the activation was 567% [fluoresces] (active) and the normalized cell count amounted to 15.3%.
The like results for `CN(c1ccc(OCC(=O)OCC(=O)Nc2cccc([N+](=O)[O-])c2)cc1)S(=O)(=O)c1ccc(F)cc1` were, in that order, -8.57% (inactive) and 119%.
As to `CC(C)(C)NCCCOc1ccc(Cl)cc1C(C)(C)C`, the activation is 108% (inactive) and the normalized cell count was 74%.
As for `CC(C)(C)N1CC(c2nc3ccccc3n2Cc2ccc(F)cc2)CC1=O` (stereo not given), the activation is 80% (active) and the normalized cell count was determined as 127%.
The like results for `O=C(NC1CC1)c1cccc(Br)c1` were, in that order, -3.12% (inactive) and 91.1%.
Regarding `CC(C)NC(=O)C(=O)N/N=C/c1ccco1`, the activation is 0% (inactive) and the normalized cell count is 130%.
As to `Cc1ccsc1C1C(C#N)=C(N)OC2=C1C(=O)CC(C)(C)C2` (stereo not given), the activation was 0% (inactive) and the normalized cell count turned out to be 62.4%.
The like results for `O=C(COC(=O)c1cc(S(=O)(=O)N2CCCCC2)ccc1Cl)NCc1ccco1` were, in that order, -5.56% (inactive) and 260%.
Taken in the same sequence, the figures for `Cc1ccccc1NC(=O)C(C)c1ccc(-c2ccccc2)c(F)c1` (stereo not given) were -2.7% (inactive) and 168%.
Consider `CCN(CC)S(=O)(=O)c1cc(C(=O)Nc2ccccn2)ccc1C`, for which the activation was 309% (inactive) and the normalized cell count is 42.6%.
The like results for `Cc1ccnc(NC(=O)Cn2ccc([N+](=O)[O-])n2)c1` were, in that order, 5.71% (inactive) and 124%.
As for `Cn1nccc1CNC(=O)c1ccnn1C`, the activation is 7.69% (inactive) and the normalized cell count worked out at 127%.
For `Cc1nn(-c2ccccc2)c(C)c1/C=C/C(=O)OC(C)C(N)=O` (stereo not given), the activation was -68.8% (inactive) and the normalized cell count was 181%.
Take `Cc1ccc(O)c(-c2cc(C(=O)NCc3ccccc3)[nH]n2)c1`: the activation was -7.14% (inactive) and the normalized cell count came to 81.6%.
As to `COC(=O)Nc1sc2nc(C)cc(C)c2c1-n1cccc1`, the activation was -3.7% (inactive) and the normalized cell count was found to be 74.8%.
Taken in the same sequence, the figures for `COc1ccc(-c2nc3ccccc3n2CCC(C)C)cc1OC` were -9.86% (inactive) and 74.4%.
The like results for `CCOC(=O)CNC(=O)CSc1ccc2nnc(-c3cccnc3)n2n1` were, in that order, 0% (inactive) and 132%.
Taken in the same sequence, the figures for `c1ccc(CC2CCN(c3nc4ccccc4n4cnnc34)CC2)cc1` were -7.14% (inactive) and 111%.
In the case of `O=C(Nc1ccccc1)OCc1cn(-c2ccc(Cl)cc2)nn1`, the activation was 6.06% (inactive) and the normalized cell count was determined as 118%.
Taken in the same sequence, the figures for `Cc1cc(C)cc(NC(=O)CSc2ccccc2)c1` were 525% (active) and 53.5%.
Turning to `CCNc1nc(NC(C)C)nc(N2CC(=O)N(CC(=O)OCC)C2=N)n1`, the activation is 344% (active) and the normalized cell count came out at 69.4%.
Taken in the same sequence, the figures for `CCCn1nnnc1NC(=O)COc1ccc(Cl)cc1C` were 9.09% (inactive) and 95.5%.
Taken in the same sequence, the figures for `Cc1ccc(N/N=C2\COC(C)(C)CC2=O)cc1` were 7.14% (inactive) and 67.8%.
With `O=C1OC(NC(=O)c2ccccc2)C(N2CCOCC2)=C1Cl` (stereo not given), the activation was 162% (active) and the normalized cell count was 118%.
Taken in the same sequence, the figures for `CCN(CCO)C(=S)Nc1cc(C(=O)OC)ccc1C(=O)OC` were 3.45% (inactive) and 127%.
Taken in the same sequence, the figures for `COc1ccc(C2CC(c3cccs3)Nc3nnnn32)cc1` (stereo not given) were -78.6% (inactive) and 120%.
Taken in the same sequence, the figures for `CC(C)CCC(C)NC(=O)c1ccc2nccnc2c1` (stereo not given) were 6.67% (inactive) and 43.3%.
Turning to `CC1=NNC(=O)C1CCC(=O)N/N=C\c1ccc(Cl)c(Cl)c1` (stereo not given), the activation was 0% (inactive) and the normalized cell count was determined as 124%.
Taken in the same sequence, the figures for `Cc1[nH]c2ccccc2c1SCC(=O)Nc1nccs1` were 5.56% (inactive) and 140%.
Turning to `COC(=O)Cc1c(O)ccn(Cc2cccc(C(F)(F)F)c2)c1=O`, the activation is 2.86% (inactive) and the normalized cell count was 159%.
The like results for `Cc1cc(C(=O)OCC(=O)Nc2nnc(C(C)C)s2)c2ccccc2n1` were, in that order, 0% (inactive) and 93.8%.
With `CCOc1ccc(S(=O)(=O)Nc2ccncc2)c(C)c1C`, the activation is -72.7% (inactive) and the normalized cell count was determined as 133%.
In the case of `COc1ccc(N(C(=O)c2ccc(C)cc2)S(=O)(=O)c2cccs2)cc1`, the activation is 3.85% (inactive) and the normalized cell count worked out at 171%.
In the case of `Cc1ccc(-n2ncc3c(Nc4cccc(C(=O)O)c4)ncnc32)cc1`, the activation was 6.67% (inactive) and the normalized cell count came to 45%.
In the case of `CCN(CC)CC1(O)CCN(C(=O)c2ccc(Cl)c(Cl)c2)CC1`, the activation was 275% (active) and the normalized cell count is 33.3%.
Consider `O=C(CSc1nnc(Cn2cnc3ccccc32)o1)c1ccccc1`, for which the activation is 0% (inactive) and the normalized cell count is 112%.
The like results for `CCCC1NC(=S)NC(C)=C1C(C)=O` (stereo not given) were, in that order, 7.14% (inactive) and 103%.
Consider `Cc1nn(-c2ccccc2)c(C)c1NC(=O)COc1ccc(Cl)cc1Cl`, for which the activation was 3.7% (inactive) and the normalized cell count was found to be 120%.
Taken in the same sequence, the figures for `CC(C)COP(=O)(c1ccc(N(C)C)cc1)C(Nc1ccccc1)c1cccnc1` (stereo not given) were 2.94% (inactive) and 145%.
Consider `Cc1nc2ccccc2cc1C(=O)N/N=C/c1ccc([N+](=O)[O-])cc1`, for which the activation was -75% (inactive) and the normalized cell count is 81%.
As for `CCc1ccc(NC(=O)Nc2ccncc2)cc1`, the activation is 268% (active) and the normalized cell count is 67.1%.
Take `Cc1cccc(-n2cc(CN3CCN(C(=O)c4ncn[nH]4)CC3)c(-c3cccc(F)c3)n2)c1`: the activation was 0% (inactive) and the normalized cell count is 108%.
As for `O=C(Nc1ccncc1)c1cc2ccccc2o1`, the activation was 342% (inactive) and the normalized cell count amounted to 93.3%.
Taken in the same sequence, the figures for `COCCn1c(SCC(=O)Nc2ccc3c(c2)CCC3)nc2ccccc2c1=O` were 1.3% (inactive) and 117%.
In the case of `CCOC(=O)C(NC(=O)CC(C)C)(Nc1sc2c(c1C(N)=O)CCCC2)C(F)(F)F` (stereo not given), the activation is 450% (active) and the normalized cell count was found to be 72.9%.
For `CN1CCN(C(=O)/C(=C\c2ccc3c(c2)OCO3)NC(=O)c2cccs2)CC1`, the activation was -8.33% (inactive) and the normalized cell count came to 121%.
The like results for `CCCOCC(O)CC(CC)C(=O)NNC(=S)Nc1ccccc1` (stereo not given) were, in that order, 0% (inactive) and 106%.
The like results for `COc1ccc(CS(=O)/C(Cl)=C(/Cl)C(=O)Nc2ccc(OC)nc2)cc1` (stereo not given) were, in that order, 669% (active) and 10.6%.
As to `COc1ccc(C(=O)N/N=c2\oc3ccccc3cc2C(N)=O)cc1`, the activation is 0% (inactive) and the normalized cell count is 70.8%.
